Measured values taken from ChEMBL document CHEMBL4680269, “N-benzylpiperidinol derivatives as novel USP7 inhibitors: Structure-activity relationships and X-ray crystallographic studies” (Eur J Med Chem, 2020).
Calls of active or inactive are those of the source. The calls are words filed in the database; no cut-off is given here.

What was measured:
[1] = target: Ubiquitin carboxyl-terminal hydrolase 11 (Homo sapiens) (UniProt P51784); experiment: Inhibition of USP11 (unknown origin) at 20 uM
[2] = target: T1, Ubiquitin carboxyl-terminal hydrolase 28 (Homo sapiens) (UniProt Q96RU2); experiment: Inhibition of USP28 (unknown origin) at 20 uM
T1 sequence (whole entry): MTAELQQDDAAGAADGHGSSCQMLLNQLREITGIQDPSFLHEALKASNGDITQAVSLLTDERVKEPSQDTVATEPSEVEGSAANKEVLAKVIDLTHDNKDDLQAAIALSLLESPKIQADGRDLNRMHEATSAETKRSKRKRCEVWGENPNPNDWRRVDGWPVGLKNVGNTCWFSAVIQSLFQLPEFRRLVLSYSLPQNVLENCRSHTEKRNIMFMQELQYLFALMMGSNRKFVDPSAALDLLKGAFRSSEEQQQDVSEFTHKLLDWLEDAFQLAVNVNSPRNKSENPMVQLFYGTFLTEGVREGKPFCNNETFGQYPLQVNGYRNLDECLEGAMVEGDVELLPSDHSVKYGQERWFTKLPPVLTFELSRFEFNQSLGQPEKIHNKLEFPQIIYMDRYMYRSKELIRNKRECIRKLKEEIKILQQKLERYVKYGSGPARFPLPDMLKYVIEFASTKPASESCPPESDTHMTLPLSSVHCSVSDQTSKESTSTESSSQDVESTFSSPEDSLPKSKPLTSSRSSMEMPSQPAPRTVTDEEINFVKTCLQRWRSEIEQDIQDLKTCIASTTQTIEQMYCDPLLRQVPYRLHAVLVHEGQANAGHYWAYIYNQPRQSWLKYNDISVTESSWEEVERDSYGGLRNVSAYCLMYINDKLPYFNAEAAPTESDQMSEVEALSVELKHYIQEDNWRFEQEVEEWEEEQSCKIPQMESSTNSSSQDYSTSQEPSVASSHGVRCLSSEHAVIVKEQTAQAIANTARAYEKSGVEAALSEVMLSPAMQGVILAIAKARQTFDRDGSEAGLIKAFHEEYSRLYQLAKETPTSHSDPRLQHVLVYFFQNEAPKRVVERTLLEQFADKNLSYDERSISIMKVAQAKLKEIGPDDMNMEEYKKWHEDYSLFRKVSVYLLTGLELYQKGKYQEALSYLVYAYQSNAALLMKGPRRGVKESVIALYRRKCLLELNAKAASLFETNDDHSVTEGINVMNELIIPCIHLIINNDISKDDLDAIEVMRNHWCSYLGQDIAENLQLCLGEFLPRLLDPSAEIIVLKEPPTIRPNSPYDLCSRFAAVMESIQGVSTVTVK

Huh-7 = experiment: Antiproliferative activity against human HuH-7 cells assessed as reduction in cell viability incubated for 3 days by cell-titer glo assay; format: functional, cell-based; conditions: Huh-7, 72 h
How it was run: (§1)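 Cells seeded in 96-well plates (RS4;11 5000 cells/well; HCT-116, Huh7, K562, NB4 2000 cells/well), dosed after 24 h with a range of compound concentrations for 3 days. Viability read by CellTiter-Glo luminescence; IC50 from curve fitting.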

NB-4 = experiment: Antiproliferative activity against human NB-4 cells assessed as reduction in cell viability incubated for 3 days by cell-titer glo assay; format: functional, cell-based; conditions: NB-4, 72 h; how it was run: as §1
[3] = target: T2, Ubiquitin carboxyl-terminal hydrolase 25 (Homo sapiens) (UniProt Q9UHP3); experiment: Inhibition of USP25 (unknown origin) at 20 uM
T2 sequence (whole entry): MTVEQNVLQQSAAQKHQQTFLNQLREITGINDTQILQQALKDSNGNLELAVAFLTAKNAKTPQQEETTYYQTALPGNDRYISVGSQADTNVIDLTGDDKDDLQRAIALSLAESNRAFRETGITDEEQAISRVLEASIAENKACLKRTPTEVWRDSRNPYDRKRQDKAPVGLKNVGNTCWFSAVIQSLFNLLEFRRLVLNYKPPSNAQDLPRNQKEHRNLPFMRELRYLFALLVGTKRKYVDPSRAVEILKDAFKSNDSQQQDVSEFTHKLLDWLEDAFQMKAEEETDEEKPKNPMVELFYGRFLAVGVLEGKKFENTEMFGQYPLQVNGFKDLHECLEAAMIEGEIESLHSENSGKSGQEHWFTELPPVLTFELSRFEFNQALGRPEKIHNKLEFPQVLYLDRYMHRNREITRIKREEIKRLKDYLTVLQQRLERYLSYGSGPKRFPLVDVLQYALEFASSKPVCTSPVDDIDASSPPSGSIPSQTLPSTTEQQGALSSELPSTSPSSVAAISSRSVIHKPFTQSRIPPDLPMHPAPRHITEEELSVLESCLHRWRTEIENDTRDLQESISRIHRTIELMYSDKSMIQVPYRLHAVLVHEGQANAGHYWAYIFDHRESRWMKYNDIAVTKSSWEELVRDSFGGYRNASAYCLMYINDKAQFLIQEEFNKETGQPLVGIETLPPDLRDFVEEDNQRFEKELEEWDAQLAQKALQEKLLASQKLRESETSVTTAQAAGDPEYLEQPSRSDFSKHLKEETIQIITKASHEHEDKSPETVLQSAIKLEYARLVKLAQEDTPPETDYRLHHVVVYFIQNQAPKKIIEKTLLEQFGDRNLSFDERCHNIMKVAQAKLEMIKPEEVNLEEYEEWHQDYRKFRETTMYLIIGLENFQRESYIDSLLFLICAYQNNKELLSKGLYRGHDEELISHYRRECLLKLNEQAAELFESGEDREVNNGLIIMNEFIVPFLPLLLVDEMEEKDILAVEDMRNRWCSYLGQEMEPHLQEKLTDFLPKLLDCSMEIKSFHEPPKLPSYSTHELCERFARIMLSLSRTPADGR

[4] = target: T3, Ubiquitin carboxyl-terminal hydrolase 2 (Homo sapiens) (UniProt O75604); experiment: Inhibition of USP2 (unknown origin) at 20 uM
T3 sequence (whole entry): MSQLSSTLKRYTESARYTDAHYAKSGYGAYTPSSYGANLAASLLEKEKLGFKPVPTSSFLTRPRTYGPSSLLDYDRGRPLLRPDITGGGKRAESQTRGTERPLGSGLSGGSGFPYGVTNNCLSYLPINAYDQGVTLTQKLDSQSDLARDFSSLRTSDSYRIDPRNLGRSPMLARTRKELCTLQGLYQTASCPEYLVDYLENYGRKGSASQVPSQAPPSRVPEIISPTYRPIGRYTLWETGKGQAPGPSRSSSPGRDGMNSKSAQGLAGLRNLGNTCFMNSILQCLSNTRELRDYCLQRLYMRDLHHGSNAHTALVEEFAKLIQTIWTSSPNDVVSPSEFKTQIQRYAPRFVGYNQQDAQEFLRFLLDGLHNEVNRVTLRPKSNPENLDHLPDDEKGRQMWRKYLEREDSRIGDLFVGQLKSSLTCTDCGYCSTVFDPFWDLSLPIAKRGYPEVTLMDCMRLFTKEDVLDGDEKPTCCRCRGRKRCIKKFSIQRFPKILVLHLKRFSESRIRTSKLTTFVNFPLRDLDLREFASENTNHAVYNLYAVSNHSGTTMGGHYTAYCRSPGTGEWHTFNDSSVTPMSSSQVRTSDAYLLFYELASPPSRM

[5] = target: T4, Ubiquitin carboxyl-terminal hydrolase isozyme L5 (Homo sapiens) (UniProt Q9Y5K5); experiment: Inhibition of UCH-L5 (unknown origin) at 20 uM
T4 sequence (whole entry): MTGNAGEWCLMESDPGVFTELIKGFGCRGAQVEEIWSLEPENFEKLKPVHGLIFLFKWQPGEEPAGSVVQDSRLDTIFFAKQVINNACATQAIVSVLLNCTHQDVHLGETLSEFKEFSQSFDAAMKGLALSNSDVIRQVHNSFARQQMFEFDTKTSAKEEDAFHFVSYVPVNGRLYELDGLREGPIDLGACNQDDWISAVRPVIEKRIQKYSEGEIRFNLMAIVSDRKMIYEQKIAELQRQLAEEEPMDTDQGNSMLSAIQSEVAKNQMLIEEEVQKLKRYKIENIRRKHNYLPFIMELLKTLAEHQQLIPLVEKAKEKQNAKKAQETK

HCT-116 = experiment: Antiproliferative activity against human HCT-116 cells assessed as reduction in cell viability incubated for 3 days by cell-titer glo assay; format: functional, cell-based; conditions: HCT-116, 72 h; how it was run: as §1
[6] = Antiproliferative activity against human K562 cells assessed as reduction in cell viability incubated for 3 days by cell-titer glo assay; format: functional, cell-based; conditions: K562, 72 h; how it was run: as §1
RS4-11 = experiment: Antiproliferative activity against human RS4-11 cells assessed as reduction in cell viability incubated for 3 days by cell-titer glo assay; format: functional, cell-based; conditions: RS4-11, 72 h; how it was run: as §1
LNCaP = experiment: Antiproliferative activity against human LNCaP cells assessed as reduction in cell viability incubated for 6 days by cell-titer glo assay; format: functional, cell-based; conditions: 144 h
How it was run: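 LNCaP seeded at 2500 cells/well in 96-well plates, treated 24 h later with a range of compound concentrations for 6 days. Viability by CellTiter-Glo; IC50 from curve fitting.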

[7] = target: Ubiquitin carboxyl-terminal hydrolase isozyme L1 (Homo sapiens) (UniProt P09936); experiment: Inhibition of UCH-L1 (unknown origin) at 20 uM
Sequence of Ubiquitin carboxyl-terminal hydrolase isozyme L1 (Homo sapiens) (P09936 whole entry, looked up): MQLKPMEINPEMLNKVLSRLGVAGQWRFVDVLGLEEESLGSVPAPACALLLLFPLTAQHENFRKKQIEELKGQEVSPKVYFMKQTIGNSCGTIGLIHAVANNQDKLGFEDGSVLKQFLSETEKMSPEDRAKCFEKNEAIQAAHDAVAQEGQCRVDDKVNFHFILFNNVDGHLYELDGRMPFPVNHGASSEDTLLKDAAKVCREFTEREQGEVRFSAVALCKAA

Sequence of Ubiquitin carboxyl-terminal hydrolase 11 (Homo sapiens) (P51784 whole entry): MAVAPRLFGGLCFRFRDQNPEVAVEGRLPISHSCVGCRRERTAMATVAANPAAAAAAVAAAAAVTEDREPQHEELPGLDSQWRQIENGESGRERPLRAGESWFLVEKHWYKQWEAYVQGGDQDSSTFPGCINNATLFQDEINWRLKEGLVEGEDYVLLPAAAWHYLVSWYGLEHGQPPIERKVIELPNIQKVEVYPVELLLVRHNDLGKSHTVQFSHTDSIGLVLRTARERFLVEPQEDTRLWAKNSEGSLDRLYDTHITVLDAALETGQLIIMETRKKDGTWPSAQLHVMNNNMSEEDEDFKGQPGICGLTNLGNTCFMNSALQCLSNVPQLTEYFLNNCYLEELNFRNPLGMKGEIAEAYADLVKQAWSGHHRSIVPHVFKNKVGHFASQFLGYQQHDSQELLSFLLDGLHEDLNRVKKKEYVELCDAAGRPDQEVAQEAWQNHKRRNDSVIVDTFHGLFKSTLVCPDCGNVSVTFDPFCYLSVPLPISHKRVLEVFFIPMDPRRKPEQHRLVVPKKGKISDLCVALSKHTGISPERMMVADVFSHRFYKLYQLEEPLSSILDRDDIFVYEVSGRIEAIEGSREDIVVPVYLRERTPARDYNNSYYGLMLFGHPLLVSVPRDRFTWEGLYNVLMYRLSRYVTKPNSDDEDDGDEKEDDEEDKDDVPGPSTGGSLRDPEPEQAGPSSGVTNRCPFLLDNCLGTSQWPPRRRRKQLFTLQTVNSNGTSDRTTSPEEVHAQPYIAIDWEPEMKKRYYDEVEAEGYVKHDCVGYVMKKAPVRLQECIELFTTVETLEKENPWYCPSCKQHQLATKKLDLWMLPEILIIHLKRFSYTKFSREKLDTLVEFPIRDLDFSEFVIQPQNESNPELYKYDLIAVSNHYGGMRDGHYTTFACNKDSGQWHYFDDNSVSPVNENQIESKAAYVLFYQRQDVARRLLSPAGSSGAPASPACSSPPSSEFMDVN

inhibition [1]: inactive
inhibition [2]: inactive
IC50 (Huh-7): 10.7 µM
inhibition [3]: inactive
inhibition [4]: inactive
inhibition [5]: inactive
IC50 (HCT-116): > 50 µM
IC50 (RS4-11): 0.0069 µM
IC50 (LNCaP): 0.0201 µM
inhibition [7]: inactive
SMILES: C[C@H](CC(=O)N1CCC(O)(Cn2cnc3c(-c4ccc(CN)cc4)n(C)nc3c2=O)CC1)c1ccccc1
IC50 (NB-4): > 50 µM
IC50 [6]: 24.1 µM
